ChEMBL document CHEMBL3045677, “Sulfonamide-1,2,4-thiadiazole derivatives as antifungal and antibacterial agents: synthesis, biological evaluation, lipophilicity, and conformational studies” (2010)
Values after ≈ are worked out from the molar mass of the structure shown.

Key:
Aspergillus flavus = assay: Antifungal activity against Aspergillus flavus ATCC 9643 at 28 degC measured after 72 hr by microdilution method; type: functional; details: ATCC 9643, 72 h
Procedure, shortened: (§1)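 Fungi were kept on malt agar at 4 °C. Spores were washed off with sterile 0.85% saline containing 0.1% Tween 80 and adjusted to about 1.0×10⁵ per well. Compounds were dissolved in DMSO (1 mg/ml stock) and serially diluted in malt broth with inoculum in 96-well plates, 72 h at 28 °C, for MIC. MFC came from subculture into fresh broth for a further 72 h at 28 °C.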

Pseudomonas aeruginosa [1] = assay: Antibacterial activity against Pseudomonas aeruginosa ATCC 27853 at […] degC measured after 72 hr by microdilution method; type: functional; details: ATCC 27853, 72 h
Procedure, shortened: (§2)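 Bactericidal endpoint: after the 24 h broth microdilution (1.0×10⁴ CFU per well, LB broth, […] °C), wells were serially subcultured into plates of fresh broth and incubated a further 72 h. MBC was the lowest concentration with no visible growth, taken as 99.5% killing of the original inoculum.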

Bacillus cereus [2] = assay: Antibacterial activity against clinical isolate Bacillus cereus at […] degC measured after 24 hr by microdilution method; type: functional
Procedure, shortened: (§3)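 Bacteria suspended in sterile saline at 1.0×10⁵ CFU/ml and added at 1.0×10⁴ CFU per well to LB broth with compound (1 mg/ml) in 96-well plates. Incubated 24 h at […] °C. MIC was the lowest concentration without visible growth under a binocular microscope. OD 655 nm was read against a blank and a positive control.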

Aspergillus niger = assay: Antifungal activity against Aspergillus niger ATCC 6275 at 28 degC measured after 72 hr by microdilution method; type: functional; details: ATCC 6275, 72 h; procedure, shortened: as §1
Salmonella typhimurium [3] = assay: Antibacterial activity against Salmonella enterica subsp. enterica serovar Typhimurium ATCC 13311 at […] degC measured after 24 hr by microdilution method; type: functional; details: ATCC 13311, 24 h; procedure, shortened: as §3
Listeria monocytogenes [4] = assay: Antibacterial activity against Listeria monocytogenes NCTC 7973 at […] degC measured after 24 hr by microdilution method; type: functional; details: NCTC 7973, 24 h; procedure, shortened: as §3
Escherichia coli [5] = assay: Antibacterial activity against Escherichia coli ATCC 35210 at […] degC measured after 72 hr by microdilution method; type: functional; details: ATCC 35210, 72 h; procedure, shortened: as §2
Listeria monocytogenes [6] = assay: Antibacterial activity against Listeria monocytogenes NCTC 7973 at […] degC measured after 72 hr by microdilution method; type: functional; details: NCTC 7973, 72 h; procedure, shortened: as §2
Staphylococcus aureus [7] = assay: Antibacterial activity against Staphylococcus aureus ATCC 6538 at […] degC measured after 72 hr by microdilution method; type: functional; details: ATCC 6538, 72 h; procedure, shortened: as §2
Micrococcus flavus [8] = assay: Antibacterial activity against Micrococcus flavus ATCC 10240 at […] degC measured after 24 hr by microdilution method; type: functional; details: ATCC 10240, 24 h; procedure, shortened: as §3
Aspergillus fumigatus = assay: Antifungal activity against plant isolate Aspergillus fumigatus at 28 degC measured after 72 hr by microdilution method; type: functional; procedure, shortened: as §1
Proteus mirabilis [9] = assay: Antibacterial activity against Proteus mirabilis at […] degC measured after 72 hr by microdilution method; type: functional; procedure, shortened: as §2
Penicillium ochrochloron = assay: Antifungal activity against Penicillium ochrochloron ATCC 9112 at 28 degC measured after 72 hr by microdilution method; type: functional; details: ATCC 9112, 72 h; procedure, shortened: as §1
Proteus mirabilis [10] = assay: Antibacterial activity against Proteus mirabilis at […] degC measured after 24 hr by microdilution method; type: functional; procedure, shortened: as §3
Bacillus cereus [11] = assay: Antibacterial activity against clinical isolate Bacillus cereus at […] degC measured after 72 hr by microdilution method; type: functional; procedure, shortened: as §2
Trichoderma viride = assay: Antifungal activity against Hypocrea rufa IAM 5061 at 28 degC measured after 72 hr by microdilution method; type: functional; details: IAM 5061, 72 h; procedure, shortened: as §1
Micrococcus flavus [12] = assay: Antibacterial activity against Micrococcus flavus ATCC 10240 at […] degC measured after 72 hr by microdilution method; type: functional; details: ATCC 10240, 72 h; procedure, shortened: as §2
Pseudomonas aeruginosa [13] = assay: Antibacterial activity against Pseudomonas aeruginosa ATCC 27853 at […] degC measured after 24 hr by microdilution method; type: functional; details: ATCC 27853, 24 h; procedure, shortened: as §3
Aspergillus versicolor = assay: Antifungal activity against Aspergillus versicolor ATCC 11730 at 28 degC measured after 72 hr by microdilution method; type: functional; details: ATCC 11730, 72 h; procedure, shortened: as §1
Salmonella typhimurium [14] = assay: Antibacterial activity against Salmonella enterica subsp. enterica serovar TyphimuriumATCC 13311 at […] degC measured after 72 hr by microdilution method; type: functional, Salmonella enterica subsp. enterica serovar Typhimurium; details: ATCC 13311, 72 h; procedure, shortened: as §2
Staphylococcus aureus [15] = assay: Antibacterial activity against Staphylococcus aureus ATCC 6538 at […] degC measured after 24 hr by microdilution method; type: functional; details: ATCC 6538, 24 h; procedure, shortened: as §3
Talaromyces funiculosus = assay: Antifungal activity against Talaromyces funiculosus ATCC 36839 at 28 degC measured after 72 hr by microdilution method; type: functional; details: ATCC 36839, 72 h; procedure, shortened: as §1
Escherichia coli [16] = assay: Antibacterial activity against Escherichia coli ATCC 35210 at […] degC measured after 24 hr by microdilution method; type: functional; details: ATCC 35210, 24 h; procedure, shortened: as §3
Fulvia fulva = assay: Antifungal activity against Passalora fulva TK5318 at 28 degC measured after 72 hr by microdilution method; type: functional; details: TK5318, 72 h; procedure, shortened: as §1

| SMILES | MFC (Aspergillus flavus) [µM] | MIC (Aspergillus flavus) [µM] | MBC (Pseudomonas aeruginosa [1]) [µM] | MIC (Bacillus cereus [2]) [µM] | MFC (Aspergillus niger) [µM] | MIC (Aspergillus niger) [µM] | MIC (Salmonella typhimurium [3]) [µM] | MIC (Listeria monocytogenes [4]) [µM] | MBC (Escherichia coli [5]) [µM] | MBC (Listeria monocytogenes [6]) [µM] | MBC (Staphylococcus aureus [7]) [µM] | MIC (Micrococcus flavus [8]) [µM] | MFC (Aspergillus fumigatus) [µM] | MIC (Aspergillus fumigatus) [µM] | MBC (Proteus mirabilis [9]) [µM] | MFC (Penicillium ochrochloron) [µM] | MIC (Penicillium ochrochloron) [µM] | MIC (Proteus mirabilis [10]) [µM] | MBC (Bacillus cereus [11]) [µM] | MFC (Trichoderma viride) [µM] | other results |
| --- | --- | --- | --- | --- | --- | --- | --- | --- | --- | --- | --- | --- | --- | --- | --- | --- | --- | --- | --- | --- | --- |
| COc1cc(Cc2nnc(Nc3ccc(C(F)(F)F)cc3)s2)c(S(=O)(=O)N2CCCC2)cc1OC | 37.8 (≈ 20 µg/mL) | 18.9 (≈ 9.99 µg/mL) | 18.9 (≈ 9.99 µg/mL) | 9.5 (≈ 5.02 µg/mL) | 37.8 (≈ 20 µg/mL) | 18.9 (≈ 9.99 µg/mL) | 9.5 (≈ 5.02 µg/mL) | 18.9 (≈ 9.99 µg/mL) | 37.8 (≈ 20 µg/mL) | 18.9 (≈ 9.99 µg/mL) | 18.9 (≈ 9.99 µg/mL) | 18.9 (≈ 9.99 µg/mL) | 37.8 (≈ 20 µg/mL) | 18.9 (≈ 9.99 µg/mL) | 37.8 (≈ 20 µg/mL) | 37.8 (≈ 20 µg/mL) | 18.9 (≈ 9.99 µg/mL) | 18.9 (≈ 9.99 µg/mL) | 18.9 (≈ 9.99 µg/mL) | 18.9 (≈ 9.99 µg/mL) | MIC (Trichoderma viride): 9.5 µM (≈ 5.02 µg/mL); MBC (Micrococcus flavus [12]): 37.8 µM (≈ 20 µg/mL); MIC (Pseudomonas aeruginosa [13]): 9.5 µM (≈ 5.02 µg/mL); MFC (Aspergillus versicolor): 37.8 µM (≈ 20 µg/mL); MIC (Aspergillus versicolor): 18.9 µM (≈ 9.99 µg/mL); MBC (Salmonella typhimurium [14]): 18.9 µM (≈ 9.99 µg/mL); MIC (Staphylococcus aureus [15]): 9.5 µM (≈ 5.02 µg/mL); MFC (Talaromyces funiculosus): 37.8 µM (≈ 20 µg/mL); MIC (Talaromyces funiculosus): 18.9 µM (≈ 9.99 µg/mL); MIC (Escherichia coli [16]): 18.9 µM (≈ 9.99 µg/mL); MFC (Fulvia fulva): 75.6 µM (≈ 40 µg/mL); MIC (Fulvia fulva): 18.9 µM (≈ 9.99 µg/mL) |
| COc1cc(Cc2nnc(Nc3ccc(Cl)cc3)s2)c(S(=O)(=O)N2CCCCC2)cc1OC | 19.7 (≈ 10 µg/mL) | 9.8 (≈ 4.99 µg/mL) | 19.7 (≈ 10 µg/mL) | 9.8 (≈ 4.99 µg/mL) | 39.4 (≈ 20.1 µg/mL) | 19.7 (≈ 10 µg/mL) | 9.8 (≈ 4.99 µg/mL) | 39.4 (≈ 20.1 µg/mL) | 39.4 (≈ 20.1 µg/mL) | 78.8 (≈ 40.1 µg/mL) | 39.4 (≈ 20.1 µg/mL) | 19.7 (≈ 10 µg/mL) | 39.4 (≈ 20.1 µg/mL) | 19.7 (≈ 10 µg/mL) | 78.7 (≈ 40.1 µg/mL) | 39.4 (≈ 20.1 µg/mL) | 19.7 (≈ 10 µg/mL) | 19.7 (≈ 10 µg/mL) | 19.7 (≈ 10 µg/mL) | 19.7 (≈ 10 µg/mL) | MIC (Trichoderma viride): 9.8 µM (≈ 4.99 µg/mL); MBC (Micrococcus flavus [12]): 39.4 µM (≈ 20.1 µg/mL); MIC (Pseudomonas aeruginosa [13]): 9.8 µM (≈ 4.99 µg/mL); MFC (Aspergillus versicolor): 19.7 µM (≈ 10 µg/mL); MIC (Aspergillus versicolor): 9.8 µM (≈ 4.99 µg/mL); MBC (Salmonella typhimurium [14]): 19.7 µM (≈ 10 µg/mL); MIC (Staphylococcus aureus [15]): 19.7 µM (≈ 10 µg/mL); MFC (Talaromyces funiculosus): 39.4 µM (≈ 20.1 µg/mL); MIC (Talaromyces funiculosus): 19.7 µM (≈ 10 µg/mL); MIC (Escherichia coli [16]): 19.7 µM (≈ 10 µg/mL); MFC (Fulvia fulva): 19.7 µM (≈ 10 µg/mL); MIC (Fulvia fulva): 9.8 µM (≈ 4.99 µg/mL) |
